This note sets out measurements from ChEMBL document CHEMBL1140839, “Carbamate-appended N-alkylsulfonamides as inhibitors of gamma-secretase” (Bioorg Med Chem Lett, 2008).

SMILES strings stand for the structures. The source made the active and inactive calls. The rule behind the calls is not given here.

The term IC50 denotes the concentration that gives 50% inhibition.

For data set [1], the system named is Mus musculus. In words: Reduction in amyloid beta level in Tg2576 mouse brain at 200 umol/kg, po after 3 hrs. Format: functional. More on the design: scale not given: the % may be the effect or the level left. The gist of the method:
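Tg2576 (βAPP-Swedish) transgenic mice received one oral dose of 200 μmol/kg. Brain Aβ was measured 3 h later and expressed as % reduction.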

Data set [2] can be described thus: Drug level in Tg2576 mouse plasma at 200 umol/kg, po after 3 hrs. It is filed as ADME, organism-based. The following applies: read-out: Drug uptake. The gist of the method:
(§1)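 Tg2576 (βAPP-Swedish) transgenic mice received one oral dose of 200 μmol/kg. Plasma and brain drug concentrations (nM) were measured 3 h after dosing and reported as mean ± error.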

The target in data set [3] is Gamma-secretase. As to the kind of experiment: Inhibition of gamma secretase in human H4 cells assessed as reduction in amyloid beta40 level by ELISA. It is filed as cell-based. The gist of the method: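 Cells were plated and allowed to attach, then the medium was replaced with Ultraculture containing compound at 1% final DMSO. After overnight incubation, Aβ40 in the conditioned medium was measured by sandwich ELISA (C-terminal Aβ40-specific capture antibody, HRP-labelled N-terminal Aβ antibody for detection). IC50 values are means of two experiments, each with 12 concentrations; intra-assay variance was <10%.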

The nature of data set [4]: Drug level in Tg2576 mouse brain at 200 umol/kg, po after 3 hrs. The settings on record: read-out: Drug uptake. It is filed as ADME, organism-based. In short, it runs like this: as §1

With `CCN(CCCn1ccnc1)C(=O)OC[C@@H](C)N(c1cc(Cl)ccc1Cl)S(=O)(=O)c1ccc(Cl)cc1`, the Activity in data set [1] is given as 50%. In addition, the concentration at 3 h in data set [2] turned out to be 98.9 µM; in data set [4] it was 41.2 µM. Further, the half-inhibitory concentration (IC50) in data set [3] is 0.27 nM.
With `CC(C)NC(=O)OC[C@@H](C)N(c1cc(Cl)ccc1CO)S(=O)(=O)c1ccc(Cl)cc1`, the IC50 in data set [3] was found to be 12 nM.
With `C[C@H](CCCN(C)S(C)(=O)=O)N(c1cc(Cl)ccc1CO)S(=O)(=O)c1ccc(Cl)cc1`, the Activity in data set [1] is 27%.
On to `CC(C)N(CCCn1ccnc1)C(=O)OC[C@@H](C)N(c1cc(Cl)ccc1CO)S(=O)(=O)c1ccc(Cl)cc1`, for which the IC50 in data set [3] is 19 nM.
Consider `CNC(=O)OC[C@@H](C)N(c1cc(Cl)ccc1CO)S(=O)(=O)c1ccc(Cl)cc1`, for which, in data set [3], the IC50 came to 15 nM.
On the same count and under the same terms, for `CCC(C)NC(=O)OC[C@@H](C)N(c1cc(Cl)ccc1CO)S(=O)(=O)c1ccc(Cl)cc1` (stereo partly drawn) the value was 15 nM; for `C[C@H](COC(=O)NCCCn1ccnc1)N(c1cc(Cl)ccc1Cl)S(=O)(=O)c1ccc(Cl)cc1`, 0.41 nM.
`C[C@H](COC(=O)NC1CCCCC1)N(c1cc(Cl)ccc1CO)S(=O)(=O)c1ccc(Cl)cc1`: the half-maximal inhibitory concentration (IC50) in data set [3] is 5.6 nM.
On to `C[C@H](COC(=O)N1CCCC1)N(c1cc(Cl)ccc1CO)S(=O)(=O)c1ccc(Cl)cc1`, for which the IC50 in data set [3] was determined as 1.8 nM.
Take `C[C@H](COC(=O)N(CCCn1ccnc1)CC1CC1)N(c1cc(Cl)ccc1CO)S(=O)(=O)c1ccc(Cl)cc1`: the result in data set [1] was inactive. Further, the values for the concentration at 3 h in data set [2] and in data set [4] were 6.83 µM and 0.859 µM, respectively. Moreover, the IC50 in data set [3] worked out at 0.06 nM.
Take `C[C@H](CCOC(=O)NCCn1ccnc1)N(c1cc(Cl)ccc1CO)S(=O)(=O)c1ccc(Cl)cc1`: the IC50 in data set [3] worked out at 4 nM.
In the case of `CCN(CC)C(=O)OC[C@@H](C)N(c1cc(Cl)ccc1CO)S(=O)(=O)c1ccc(Cl)cc1`, in data set [3], the IC50 was 18 nM.
Turning to `CCN(CCCn1ccnc1)C(=O)OC[C@@H](C)N(c1cc(Cl)ccc1CO)S(=O)(=O)c1ccc(Cl)cc1`, in data set [1], the Activity is 15%. Further, the concentration at 3 h in data set [2] is 0.73 µM; in data set [4] it was 0.227 µM. Further, the IC50 in data set [3] came out at 0.06 nM.
For `C[C@H](COC(=O)NCCCn1ccnc1)N(c1cc(Cl)ccc1CO)S(=O)(=O)c1ccc(Cl)cc1`, the IC50 in data set [3] is 2.3 nM.
For the compound `C[C@H](CCCn1cnnn1)N(c1cc(Cl)ccc1CO)S(=O)(=O)c1ccc(Cl)cc1`, the Activity in data set [1] turned out to be 41%.
For the compound `C[C@H](COC(=O)NC(C)(C)C)N(c1cc(Cl)ccc1CO)S(=O)(=O)c1ccc(Cl)cc1`, the IC50 in data set [3] turned out to be 12 nM.
Consider `C[C@H](CCOC(=O)NCCCn1ccnc1)N(c1cc(Cl)ccc1CO)S(=O)(=O)c1ccc(Cl)cc1`, for which the IC50 in data set [3] was found to be 7.7 nM.
Consider `C[C@H](COC(=O)NCCCn1ccnc1)N(c1cc(Cl)ccc1F)S(=O)(=O)c1ccc(Cl)cc1`, for which, in data set [3], the IC50 came to 0.66 nM.
In the case of `CCNC(=O)OC[C@@H](C)N(c1cc(Cl)ccc1CO)S(=O)(=O)c1ccc(Cl)cc1`, the 50% inhibitory concentration (IC50) in data set [3] was determined as 10 nM.
On the same count and under the same terms, for `CCCNC(=O)OC[C@@H](C)N(c1cc(Cl)ccc1CO)S(=O)(=O)c1ccc(Cl)cc1` the value was 10 nM; for `C[C@H](COC(=O)N(C)CCCn1ccnc1)N(c1cc(Cl)ccc1Cl)S(=O)(=O)c1ccc(Cl)cc1`, 0.48 nM; for `C[C@H](COC(=O)NCCn1ccnc1)N(c1cc(Cl)ccc1CO)S(=O)(=O)c1ccc(Cl)cc1`, 0.93 nM.
With `C[C@H](COC(=O)NCCCn1ncnn1)N(c1cc(Cl)ccc1CO)S(=O)(=O)c1ccc(Cl)cc1`, the IC50 in data set [3] was found to be 2.1 nM.
As for `C[C@H](COC(=O)NCCCn1ccnc1)N(c1cc(F)ccc1F)S(=O)(=O)c1ccc(Cl)cc1`, the IC50 in data set [3] was determined as 1.2 nM.
